EBI2 antag – EBI2 receptor antagonists, beta-arrestin recruitment, primary screen, cell-based, luminescence, 7a,25-OHC stimulation, uHTS; G-protein coupled receptor 183 (Homo sapiens), P32249; 7a,25-OHC stimulated; inhibition, % at 5 µM; 0.81% of 360,000 active; AID 651636, 2012; in the data active means inhibition above about 38%;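 further: enzyme fragment complementation signal reports receptor beta-arrestin coupling in cells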
MC4R barr agon – MC4R agonists recruiting beta-arrestin, primary screen, cell-based, luminescence, agonist arm of biased-ligand search. Melanocortin receptor 4 (Homo sapiens), P32245. U2OS MC4R beta-arrestin complementation; percent of melanotan II response, DMSO zero. activation, % at 8.9 µM. 0.98% of 360,000 active;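 active means activation above a per-plate cutoff, the mean activation of sample wells on that plate plus 3 SD, cut at about 8% in these data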
Target sequence (P32245 whole entry, looked up): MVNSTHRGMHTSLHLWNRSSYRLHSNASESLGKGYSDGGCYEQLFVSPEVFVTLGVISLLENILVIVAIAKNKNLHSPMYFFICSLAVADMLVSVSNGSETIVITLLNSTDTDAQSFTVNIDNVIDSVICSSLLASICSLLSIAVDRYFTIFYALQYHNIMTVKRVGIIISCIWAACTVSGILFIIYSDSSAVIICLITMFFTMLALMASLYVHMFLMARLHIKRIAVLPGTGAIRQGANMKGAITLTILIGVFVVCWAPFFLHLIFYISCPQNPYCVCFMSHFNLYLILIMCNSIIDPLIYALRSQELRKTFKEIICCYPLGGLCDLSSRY
Myeloid diff 2 – induction of myeloid progenitor differentiation, primary screen, cell-based, flow cytometry, MLPCN library; calls only at 10 µM; AID 624256, 2012; ER-HoxA9 myeloid progenitors, lysozyme-GFP differentiation; 1% of 360,000 active;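 active means normalized GFP-positive differentiation at or above the plate's own cutoff, the solvent-only control mean plus 3 SD; inconclusive means no clear call, values can overlap the other calls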;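 further: cells exposed to compound for four days before flow analysis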
Exocytosis inh – LAMP-1 surface exposure blockers, TALL-104 cells – cell-based, flow cytometry, MLPCN library, primary screen; AID 651702, 2012; inhibition, % at 10 µM; TALL-104 LAMP-1 surface exposure; cells stimulated with thapsigargin and PMA; 0.66% of 360,000 active;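 active means inhibition above about 55%, limit read from the data; inconclusive means no clear call, values can overlap the other calls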
MC4R antag cAMP – MC4R antagonists of cAMP signaling, primary screen, cell-based, TR-FRET, antagonist arm of biased-ligand search. Melanocortin receptor 4 (Homo sapiens), P32245. MC4R-expressing cells, MTII-stimulated cAMP, LANCE TR-FRET. inhibition, % at 6.5 µM. 0.48% of 360,000 active. AID 540295, 2011;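 active means inhibition above its plate's cutoff, the mean of tested wells on that plate plus 3 SD, cut at about 29% in these data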
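Assay system: U2OS-MC4R stable cell line; Also added: Melanotan II; Technique: Eu-cAMP/anti-cAMP TR-FRET, emission 671 nm; Times: 30-min compound, 1-h challenge, 1-h detection, room temperature.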
Each line names hits and unclear results; the compound was inactive in the other large screens. Shown are actives, neighbours in structure and some others; about 3.7% of the full set was active somewhere.

CN(Cc1ccccc1)Cc1cc(=O)oc2ccccc12	none (no result: MC4R barr agon, MC4R antag cAMP)
CN1CCCNc2nc3ccccc3nc21	Myeloid diff 2 active
Cc1nnc(C)n1N	none
Cc1cc(C(=O)Nc2cc(C)n(Cc3ccc(Cl)cc3)n2)no1	none
Cc1csc2c(=O)sc(NC(=O)c3ccco3)nc12	none
N/C(=N\OC(=O)CSc1ccccc1)c1ccccn1	Myeloid diff 2 inconclusive
COc1ccc(-c2c(C)nn3c(N4CCOCC4)cc(C)nc23)cc1OC	Myeloid diff 2 active
COc1ccc(-c2cccc(N3CCN(c4ccccn4)CC3)n2)cc1OC	none
CCN(C(=S)Nc1cc(S(=O)(=O)N2CCOCC2)ccc1Cl)c1cccc2ccccc12	Exocytosis inh 61
CCOC(=O)c1c(C)[nH]c(C)c1C(=O)COC(=O)c1cccs1	none
Nc1ccc2nc(-c3ccccc3)[nH]c2c1	Myeloid diff 2 active
COc1ccc(CNC(=O)COC(=O)c2cccs2)cc1	none
CCCCc1ccc(-c2csc(/C(C#N)=C/c3ccco3)n2)cc1	Myeloid diff 2 active
Fc1ccc(/C=N/NC2=Nc3cccc4cccc2c34)cc1	Myeloid diff 2 active
Oc1[nH]c2ccccc2c1N=Nc1nc(Nc2ccccc2)nc(N2CCOCC2)n1	MC4R antag cAMP 28
Cc1cc(C)cc(N2C(=O)C=CC2=O)c1	MC4R antag cAMP 32.7
O=C(Nc1ncc(Cc2ccc(SC(F)F)cc2)s1)c1ccc(OC(F)F)cc1	MC4R barr agon 33
CC1=CC2=NC(=O)/C(=C\c3cccn3CCOc3cccc(C)c3)C(=N)N2O1	none
CN(C)CCOC(c1ccccc1)c1ccccc1 (tested in a mixture with another compound)	Myeloid diff 2 active (no result: Exocytosis inh)
CN(CCc1ccccn1)Cc1ccc(Cl)cc1Cl	Myeloid diff 2 active
COc1ccc(N=Cc2c(O)[nH]c3ccccc23)cc1	Myeloid diff 2 inconclusive
O=C1CN(c2nc3nonc3nc2N2CCCCC2)CCN1	none
Cc1ccc(C(=O)N2CCC(C(=O)NC3CCCCCC3)CC2)cc1	none
COc1cccc(NC(=O)CN(C2=NC3CS(=O)(=O)CC3S2)c2cccc(C)c2)c1 (stereo not drawn)	none
COc1ccc2c(c1)C(=O)N1[C@H]3c4cc(Cl)ccc4OC[C@@H]3[C@H](c3ccccc3)[C@]1(C)C(=O)N2	Myeloid diff 2 active
O=c1/c(=C\c2ccc(O)cc2)sc2n1C(c1ccccc1)C(c1ccccc1)=NN=2 (stereo not drawn)	Myeloid diff 2 active
Cc1cc(NC(=O)CSc2nc3sc4c(c3c(=O)n2C)CCCC4)no1	none
C=CCN1C(=O)C(Cc2ccc(OC)cc2)S/C1=N/N=C/c1ccco1 (stereo not drawn)	none
C#CCN(C[C@@H]1[C@@H](OC(=O)NCc2ccccc2F)[C@@H](OC(=O)NCc2ccccc2F)Cn2c(=O)ccc(=O)n21)S(=O)(=O)c1ccc(C)cc1	EBI2 antag 55, Myeloid diff 2 inconclusive
Cc1ccc(C2C3CN(C(C)C)CC=C3C(C#N)=C(N)C2(C#N)C#N)cc1 (stereo not drawn)	Myeloid diff 2 active
Nc1nc(=O)n(C2CCC(CO)O2)cc1F (stereo not drawn)	none (no result: MC4R barr agon, MC4R antag cAMP)
O=C(CCc1ccc(O)cc1)NN=Cc1ccc2c(c1)OCO2	Myeloid diff 2 active
O=C1[C@H](c2ccccc2)[C@@H](c2ccccc2)N1c1ccncc1	none
COc1ccccc1CCC(=O)N1CCN(S(=O)(=O)c2cc(C(F)(F)F)ccc2Cl)CC1	none
CCc1ccc(OCC(=O)Nc2ccc(N3CCN(C(=O)c4ccccc4)CC3)cc2)cc1	none
O=C(NC1CCCC1)C(c1ccccc1)n1c(-c2cccc3ccccc23)nc2ccccc21 (stereo not drawn)	none (no result: MC4R barr agon, MC4R antag cAMP)
CCOC(=O)c1c(NC(=O)CSc2nc3ccccc3s2)sc(C)c1C	Myeloid diff 2 active
CCOC(=O)c1ccc(NC(=O)c2nc(S(=O)(=O)Cc3ccccc3)ncc2Cl)cc1	EBI2 antag 42
O=C(/C=C/c1cn(CC(O)CN2CCCCCC2)c2ccccc12)c1cccs1 (stereo not drawn)	Myeloid diff 2 active
Nc1ccc(C(=O)NCCCCCCNC(=O)c2ccc(N)cc2)cc1	none
Cc1ccnc(NC(=O)CCC(=O)N(CC(=O)NCc2ccccc2)Cc2ccc(F)cc2)c1	Myeloid diff 2 active
CCNc1nc(NC(C)C)nc(NS(=O)(=O)c2ccc(N)cc2)n1	Myeloid diff 2 active
COc1cc(/C=N/NC(N)=S)cc(Br)c1OCc1ccccc1F	MC4R barr agon 10
O=C(COc1cccc2cccnc12)N/N=C/c1ccccc1O	none
CCc1ccc(NC(=O)CSc2nnc(CNC(=O)c3cccs3)o2)cc1	none
CCOc1cc(Br)cc(/C=C2\SC(=Nc3ccccc3)NC2=O)c1O	MC4R barr agon 10
CN(C)N1C(=O)/C(=C/c2ccco2)SC1=Nc1ccccc1	none
Cc1c(/C=C2\NC(=O)NC2=O)c2ccccc2n1C	none
Cn1cccc1/C=C1\SC(=Nc2ccc(O)cc2)NC1=O	none (no result: Myeloid diff 2)
Cc1ccc(O)c(NC(=S)NC(=O)c2ccc(-c3ccc(Cl)cc3)o2)c1	none

Bioassay records: PubChem BioAssay, several laboratories
